The list is not random: actives were taken first. Their share in the collection is about 2.5%.
SENP8 block-1: inhibitors of human SENP8 protease; inhibition, % at 10 µM; Q96LD8; 1.2% of 330,000 active; purified SENP8, Z-RLRGG-aminoluciferin cleavage, luminescence; in the data active = inhibition above about 50%
SENP6 block: inhibitors of human SENP6 protease; Recombinant SENP6 catalytic domain, aminoluciferin luminescence; inhibition, % at 10 µM; 1.8% of 330,000 active; Q9GZR1;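 active = inhibition above about 50% at the single tested dose, limit read from the data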;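 also: plate controls were DMSO wells with enzyme for no effect and DMSO wells lacking enzyme for full effect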
SENP1 inh: inhibitors of human SENP1 SUMO protease catalytic domain | 0.21% of 360,000 active | inhibition, % at 10 µM | recombinant SENP1 catalytic domain, CyPet-SUMO1-YPet FRET cleavage | Q9P0U3;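 active = inhibition at least 30% at 10 µM, raw YFP signal under a set limit, fluorescence ratio 0.5 to 1.5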;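 also: 0% = enzyme with DMSO and 100% = no enzyme wells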
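Material: hSENP1 catalytic domain, recombinant; medium: Tris pH 8 with BME, BSA, NP40 and catalase; compound: single concentration of 10 µM compound, 0.5% DMSO final; technique: FRET read of cyan and yellow fluorescence; timing: 50 min enzyme reaction, room temperature, light-protected; reagent: SFCypet-SUMO1-SFYpet substrate at 25 nM; control set: no-enzyme low, enzyme-DMSO high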
SENP7 inh: SENP7 protease inhibition; Q9BQF6; 1.5% of 330,000 active; recombinant SENP7, Z-RLRGG-aminoluciferin luminescence, 40 min; inhibition, % at 5 µM; AID 434973;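 active = inhibition above about 50% at the single test dose, limit read from the data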;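 also: plate controls were DMSO with enzyme for no effect and no enzyme buffer wells for full effect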
Target sequence (Q9BQF6 706-1050 limits assumed): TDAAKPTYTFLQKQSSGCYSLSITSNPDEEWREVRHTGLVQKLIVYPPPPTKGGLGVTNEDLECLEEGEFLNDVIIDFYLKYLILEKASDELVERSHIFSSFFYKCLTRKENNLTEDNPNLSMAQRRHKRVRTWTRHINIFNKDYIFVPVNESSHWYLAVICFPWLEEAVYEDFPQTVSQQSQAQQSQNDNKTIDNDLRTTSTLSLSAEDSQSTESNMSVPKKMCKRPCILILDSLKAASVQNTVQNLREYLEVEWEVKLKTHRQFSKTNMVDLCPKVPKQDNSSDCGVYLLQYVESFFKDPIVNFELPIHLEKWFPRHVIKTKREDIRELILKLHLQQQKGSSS
SENP8 block-2: blocks human SENP8 cleavage of Nedd8 substrate | inhibition, % at 20 µM | AID 602440 | Q96LD8 | 0.64% of 360,000 active | recombinant SENP8, Nedd8 substrate fluorescence; in the data active = inhibition mostly above about 40%, no sharp cut-off; inactive = mostly below about 27%
SENP8 inh conf: SENP8 (human) inhibition, single concentration confirmation; 15% of 1,400 active; inhibition, % at 25 µM; purified SENP8, Nedd8-AMC/pro-Nedd8 cleavage fluorescence, 30 min; shares compounds with SENP8 block-2; in the data active = inhibition mostly above about 39%, no sharp cut-off; inactive = mostly below about 34%
Numbers without * were called inactive; x = no result given; ! = not active in a repeat.

SMILES | SENP8 block-1 | SENP6 block | SENP1 inh | SENP7 inh | SENP8 block-2 | SENP8 inh conf
NC(=O)c1ccc[n+](CC(=O)c2cccc([N+](=O)[O-])c2)c1 | 2.0 | 10.1 | 0.4 | 5.7 | 13.5 | x
C/C(=N\NC(=O)COc1ccc([N+](=O)[O-])cc1)c1ccco1 | 6.1 | 0.2 | 2.0 | -3.1 | 5.7 | x
O=c1c2ccccc2cnn1-c1ccc(Cl)nn1 | -7.4 | 5.0 | 0.4 | -5.2 | -0.7 | x
CCc1ccc(NC(=O)CSc2nc3ccccc3c(=O)n2CCCN2CCC(C)CC2)cc1 | -5.5 | -9.6 | 3.8 | -0.7 | 16.6 | x
CCc1nnc(N/N=C/c2ccc(N3CCC(C)CC3)c([N+](=O)[O-])c2)n1N | 0.4 | -17.2 | 1.7 | 19.2 | 62.0* | 43.1*
CCNC(=O)NC(=O)C(C)Sc1nc2ccccc2n1CC(C)C (centres undefined) | 1.9 | -0.8 | 0.6 | 1.5 | 42.2* | 13.3
O=C(Nc1ccc(N2CCOCC2)cc1)C1CCN(S(=O)(=O)Cc2ccccc2)CC1 | 2.7 | -10.6 | 0.8 | 2.1 | 40.2* | 6.8
Oc1ccc(Cl)cc1-c1cc(-c2ccccc2Cl)[nH]n1 | -17.1 | 28.8 | -2.4 | 19.9 | 25.7 | x
O=C(O)C1CC(=O)N(C2CCCCC2)C1c1ccccc1 (centres undefined) | 0.5 | -18.7 | 2.1 | 4.1 | 40.9* | 10.4
O=C1C2=C(c3ccccc31)[N+](=O)C1CCCCC1N2[O-] (centres undefined) | 27.8 | 49.9 | -0.5 | 30.6 | 83.6* | 60.7*
CC1=NN(Cc2ccccc2)C(=O)C1 | 4.0 | 9.2 | 2.2 | 12.2 | 42.8* | 25.5
CN1CCC(=NNC(=O)C(=O)NC2CCCC2)CC1 | 3.6 | 1.9 | -0.4 | 6.7 | 40.3* | 5.2
NS(=O)(=O)c1ccc(CCNC(=O)COC(=O)c2ccc([N+](=O)[O-])o2)cc1 | 14.4 | 15.7 | 1.0 | 6.9 | 46.8* | 89.4*
CC1CCCCC1NC(=O)COC(=O)COc1ccccc1Cl (centres undefined) | 1.4 | -8.5 | 3.9 | 3.6 | 4.7 | x
Cc1ccc(C(=O)NCC(=O)OCC(=O)N2CCCc3ccccc32)cc1 | 3.0 | -14.7 | 0.3 | 1.7 | 54.7* | -2.6
O=C(O)COc1ccc(-c2nccc(-c3ccccn3)n2)cc1 | -15.2 | -35.9 | 1.6 | -3.8 | 2.7 | x
CC(C)=CCN1CCN(Cc2c[nH]c3ccccc23)CC1CCO (centres undefined) | 2.9 | 10.4 | 2.2 | 5.0 | 13.3 | x
COC(=O)C[C@H]1CC[C@H](NC(=O)c2cccc(F)c2)[C@@H](CO)O1 | x | x | 3.1 | x | 18.2 | x
COc1ccc(NC(=O)NNc2cc(N3CCOCC3)nc(N3CCOCC3)n2)cc1 | -2.8 | 25.1 | 1.5 | 0.6 | 44.1* | 38.5
N/C(=N\OC(=O)c1ccc(F)cc1)c1ccc(Br)cc1 | -12.5 | -36.8 | 1.8 | 17.5 | 2.6 | x
COc1ccc(NC(=O)Nc2ccc3c(c2)OCO3)c(C)c1 | -14.6 | -15.6 | 0.4 | -0.1 | 6.3 | x
CCN(CC)C(=O)COc1ccc2c3c(c(=O)oc2c1C)CCCC3 | 0.0 | -27.7 | -13.8 | -5.2 | -398.9 | x
O=C(N/N=C/c1ccc([N+](=O)[O-])o1)c1ccccc1-n1cccc1 | 3.0 | 2.3 | -2.4 | 1.6 | 42.3* | 21.1
COc1cc(OC)c(C=CC(=O)c2ccccc2O)c(OC)c1 | x | x | 4.0 | x | 42.2* | 13.0
COc1cccc(C=Nc2cc(C(C)C)c(O)cc2C)c1O | x | x | 9.1 | x | 69.5* | 23.4
SMILES | SENP8 block-1 | SENP6 block | SENP1 inh | SENP7 inh | SENP8 block-2 | SENP8 inh conf
COc1ccc(OCC(=O)OCC(=O)NC2CCCCC2C)cc1 (centres undefined) | 4.9 | 5.9 | 2.0 | 1.7 | 45.6* | 10.0
CCN(CC)CCN1C(=O)C(O)=C(C(=O)c2cc3cccc(OC)c3o2)C1c1ccc(F)cc1 (centres undefined) | -13.8 | -2.5 | -1.4 | -3.4 | -16.8 | x
O=C(/C=C/c1ccco1)Nc1ccc(C(=O)N2CCOCC2)cc1 | -4.6 | 14.0 | 0.0 | 1.2 | 7.3 | x
O=C(CN1CCOCC1)NN=Cc1ccc([N+](=O)[O-])o1 | x | x | -0.3 | x | 25.5 | x
COC(=O)Cc1c(C)[nH]n(-c2cc(Cl)cc(Cl)c2)c1=O | 0.2 | 17.5 | 0.7 | 13.3 | 58.6* | 12.3
Cc1cc2c(NC(=O)CC(C)(C)CC(=O)O)cccc2nn1 | 5.1 | 9.7 | 4.2 | 8.7 | 43.7* | 6.5
CCCC(=O)Nc1nc(-c2ccccc2)ns1 | -0.4 | -5.6 | -1.0 | -2.5 | 12.8 | x

Screening results deposited in PubChem by Sanford-Burnham Center for Chemical Genomics.
